Sampled rows, rich in hits. Any-hit rate of the full collection: about 1.3%.
MT1-MMP act inh: blockers of MT1-MMP proenzyme processing, primary screen, HT1080 RFP-PRO-GFP cells, GFP/RFP fluorescence; GFP/RFP ratio change, % at 20 µM; Matrix metalloproteinase-14 (Homo sapiens), P50281; 360,000 compounds, 0.061% hits; GFP/RFP ratio fluorescence, overnight; percent of plate control window, DMSO zero;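 active means GFP/RFP ratio change of at least 30% with cell ATP level not reduced by more than half and red fluorescence within 50% of control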
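Material – HT1080 RFP-PRO-GFP cells · Control set – DMSO wells and RFP-L50D-GFP cells · Incubation – overnight cell settling, then overnight compound exposure, 37 °C, 5% CO2 · Compound dosing – single-point 20 µM compound, 1% DMSO · Read-out – GFP/RFP fluorescence ratio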
sPLA2-III inh: human group III sPLA2 inhibitors, primary screen, biochemical, QFRET, BODIPY PC-A2 liposome substrate; Group 3 secretory phospholipase A2 (Homo sapiens), Q9NZ20; QFRET BODIPY PC-A2 liposome hydrolysis, fluorescence; inhibition, % at 12.2 µM; 370,000 compounds, 0.56% hits; AID 743126, 2013;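 active means inhibition above mean plus 3 SD of compounds lying within the high and low control bounds, cut at about 19% in these data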;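 further: 0% = median of test compound wells and 100% = no enzyme DMSO wells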
Target sequence (Q9NZ20 whole entry, looked up): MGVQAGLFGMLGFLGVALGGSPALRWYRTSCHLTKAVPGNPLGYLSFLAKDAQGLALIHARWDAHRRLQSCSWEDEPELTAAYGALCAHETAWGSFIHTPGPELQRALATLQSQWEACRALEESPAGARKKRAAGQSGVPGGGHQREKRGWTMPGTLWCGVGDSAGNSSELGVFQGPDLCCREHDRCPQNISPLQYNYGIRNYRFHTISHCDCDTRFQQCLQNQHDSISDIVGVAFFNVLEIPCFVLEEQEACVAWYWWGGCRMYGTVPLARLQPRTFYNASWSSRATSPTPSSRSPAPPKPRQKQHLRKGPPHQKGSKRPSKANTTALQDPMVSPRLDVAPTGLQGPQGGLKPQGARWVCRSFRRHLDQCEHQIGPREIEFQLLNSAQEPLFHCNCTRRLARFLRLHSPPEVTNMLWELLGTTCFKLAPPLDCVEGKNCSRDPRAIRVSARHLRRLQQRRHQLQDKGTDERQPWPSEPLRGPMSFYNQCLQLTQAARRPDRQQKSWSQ
TAG inh: inhibitors of triacylglycerol accumulation, primary screen, cell-based, uHTS, fluorescence, H9c2; H9c2 cells, Nile Red lipid (TAG) fluorescence; cells loaded with 200 µM oleic acid; inhibition, % at 12.5 µM; 230,000 compounds, 0.66% hits;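 active means pattern-corrected inhibition of lipid staining of at least 50% with the nuclear-stain viability signal not falling by more than 50%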;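 further: 0% = DMSO wells and 100% = triacsin C control wells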
Efflux pump mplx: inhibitors of Candida efflux pumps in yeast, primary screen, S. cerevisiae, Nile Red, multiplex. AID 485275, 2010. inhibition, % at 10 µM. 330,000 compounds, 0.44% hits. S. cerevisiae Candida pump triplex;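 active means plate passing quality check with inhibition over a set limit, or well fluorescence over plate mean plus 4 SD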;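 further: Nile Red retained in pooled yeast measured as flow cytometry median fluorescence; 0% = buffer negative control and 100% = Enniatin B positive control; higher means more Nile Red kept so more efflux inhibition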
sPLA2 confirm: human group III sPLA2 inhibitors, confirmation, biochemical, QFRET, triplicate | shares compounds with sPLA2-III inh | recombinant hGIII-sPLA2, BODIPY PC-A2 QFRET fluorescence | inhibition, % at 12.2 µM | 2,000 compounds, 34% hits | AID 743280, 2014;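 active means mean inhibition across triplicates above the hit cutoff set in the earlier primary screen, cut at about 19% in these data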;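 further: 0% = enzyme with DMSO and 100% = DMSO wells lacking enzyme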
BODIPY interf: 535nm fluorescence optical interference, confirmation, artefact control for HGIII-sPLA2 inhibitor project, biochemical, QFRET; shares compounds with sPLA2-III inh; BODIPY FL product fluorescence interference; inhibition, % at 12.2 µM; 2,000 compounds, 8.5% hits;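 active means average inhibition above the solvent-only control mean plus 3 SD, cut at about 6% in these data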;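 further: 0% = DMSO with substrate plus product and 100% = DMSO with substrate alone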
BODIPY interf DR: 535nm fluorescence optical interference, dose response, artefact control for HGIII-sPLA2 inhibitor project, biochemical, QFRET; shares compounds with sPLA2-III inh; BODIPY FL product fluorescence interference, cell-free; IC50, µM; 240 tested, under 10 active; AID 743455, 2014;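 active means IC50 at or below 10 µM; inactive means IC50 above 10 µM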
* = called active by the depositor; . = no result shown.

SMILES	MT1-MMP act inh	sPLA2-III inh	TAG inh	Efflux pump mplx	sPLA2 confirm	BODIPY interf	others
Cc1cc(C)c(C)c(N=Nc2nc3ccccc3n2C)c1C	7	21*	16	4	39*	-3	BODIPY interf DR=>122
O=C1c2ccccc2C(=O)c2c(Nc3ccc(CCO)cc3)ccc(O)c21	0	21*	.	0	48*	3	BODIPY interf DR=>122
C#CCN(C[C@H]1[C@H](OC(=O)NCc2ccccc2)[C@H](OC(=O)NCc2ccccc2)C[C@@H](C(=O)OC)[C@H]1C(=O)OC)S(=O)(=O)c1ccc(C)cc1	-4	-1	49	.	.	.
O=C(N/N=C/c1sc2ccccc2c1O)c1cccc2ccccc12	-46	31*	.	0	9	5
CCCNC(=O)Nc1cccc(C(=O)OC)c1	4	21*	2	0	8	-6
COC(=O)C(C)(C)ONC(=O)Nc1ccccc1Br	0	21*	.	0	-4	-9
CCC(=O)N[C@H]1C=C[C@H](CC(=O)OC)O[C@@H]1CO	-4	6	.	.	.	.
O=C(NCc1cccs1)c1cnn2cccnc12	-1	24*	.	0	-5	-5
COC(=O)Cn1c(=O)c2c(nc3n2CC(C)CN3c2ccc(C)c(C)c2)n(C)c1=O (configuration not stated)	1	6	-16	0	.	.
COc1ccc(-c2ccc3c(n2)CCCN3S(=O)(=O)c2cccs2)cc1	.	-3	.	.	.	.
COc1cccc(Nc2nc(C(N)c3ccccc3)cs2)n1 (configuration not stated)	-6	24*	5	.	6	-9
CCCCOc1ccc(S(=O)(=O)NC(=O)C2(C)CCN2C(=O)Cc2cccs2)cc1 (configuration not stated)	4	87*	-1	.	-10	-6
NC(=S)NN=C(c1ccccc1)c1ccccc1	1	19*	.	0	22*	-4
CSCCC(NC(=O)COc1ccccc1)C(=O)OC(C)C(=O)Nc1ccccc1C (configuration not stated)	3	0	-8	0	.	.
CN1CCN(c2ccccc2NC(=O)c2ccc(N3CCCC3)c([N+](=O)[O-])c2)CC1	1	-12	8	0	.	.
CCc1ccc(NC(=O)CSc2nc3ccccc3c(=O)n2CCCN2CCC(C)CC2)cc1	0	-14	30	0	.	.
Cc1ccc(NC(=S)N2CCN(Cc3ccccc3)CC2)c(C)c1	-2	21*	-12	0	14	-12
Nc1ccc2c3c(ccc([N+](=O)[O-])c13)CC2	7	23*	4	.	34*	6.6*
CC(C(=O)Nc1ccc(Cl)cc1Cl)N1C(=O)NC2(CCCCCCC2)C1=O (configuration not stated)	4	2	-8	0	.	.
O=C(COC(=O)C12CC3CC(CC(O)(C3)C1)C2)Nc1ccc(Cl)c(S(=O)(=O)N2CCOCC2)c1	4	-16	3	0	.	.
COc1ccc(C(=O)NC(C)CCn2cccn2)cc1OC1CCN(C(C)C)CC1 (configuration not stated)	-2	-3	1	0	.	.
CC(C)CNC(=O)CN(C)S(=O)(=O)c1ccc(F)cc1	-3	22*	.	0	0	-11
CC(C)Nc1nc(NC(N)=S)nc(NC(C)(C)C)n1	1	12	-2	0	.	.
O=C(OCc1cn(Cc2ccc(F)c(F)c2)nn1)N1CCOCC1	.	19*	.	.	-3	-2
Cc1ccc(Nc2ccc(S(=O)(=O)N3CCOCC3)cc2[N+](=O)[O-])cc1C	1	2	.	0	.	.
SMILES	MT1-MMP act inh	sPLA2-III inh	TAG inh	Efflux pump mplx	sPLA2 confirm	BODIPY interf	others
COc1ccc2c(c1)[C@@H]1[C@H](CO2)[C@H](c2ccccc2)[C@]2(C)C(=O)Nc3ccc(C)cc3C(=O)N12	-3	.	-12	0	.	.
COc1ccc(C(NC(C)=O)c2nccc3cc(OC)c(OC)cc23)cc1OC (configuration not stated)	1	20*	2	0	4	-2
Cc1cnc(C)c(Nc2nc(C(N)Cc3ccc(Cl)cc3)cs2)n1 (configuration not stated)	-3	25*	31	.	2	-16
O=C(COC(=O)c1ccccc1SCC(=O)NC1CCS(=O)(=O)C1)NC1CCS(=O)(=O)C1 (configuration not stated)	0	-3	-9	0	.	.
Cc1cc(C(=O)NNC(=S)Nc2cccc(C(F)(F)F)c2)nn1C	3	47*	-16	0	42*	2	BODIPY interf DR=>122
Cc1ccc(-c2cc(C(=O)Nc3cc(C)on3)c3ccccc3n2)cc1	-4	2	11	0	.	.
Cc1cc(C)nc(Nc2ccccc2Br)n1	1	3	-12	0	.	.
CC(=O)NC(c1ccc(Cl)cc1Cl)c1ccc2cccnc2c1O (configuration not stated)	13	19*	.	0	23*	-9
CC(C)(C)c1ccccc1NC(=O)Nc1nc(C(N)c2ccccc2Cl)cs1 (configuration not stated)	-6	20*	-10	.	10	-3
COC(=O)c1ccc(/C=N/NC(=O)c2ccc3nc[nH]c3c2)cc1	-1	-1	.	0	.	.
NC(=O)c1cccc(-c2ccnc3c2CC(C(=O)NCc2ccc(F)c(F)c2)O3)c1 (configuration not stated)	0	0	5	.	.	.
CC(C)NC(=O)c1ccccc1NC(=O)/C=C/c1cccc([N+](=O)[O-])c1	3	23*	.	0	-3	4
CSc1n[nH]c(=O)n1-c1cccc(Cl)c1	0	20*	-7	0	-1	-6
Cc1ccc2nc(-c3cc(N)cc(N)c3)oc2c1	2	23*	12	0	36*	-2	BODIPY interf DR=>122
COC(=O)CC1C(=O)NCCN1C(=O)c1oc2c(C)c(C)ccc2c1C (configuration not stated)	0	-1	-10	.	.	.
CC(C)(Oc1ccc(Cl)cc1)C(=O)NC1CC1	-1	21*	-4	0	-3	-2
O=C(NCc1ccccc1)c1cc(C2CCCN(S(=O)(=O)c3cccs3)C2)on1 (configuration not stated)	1	-5	10	.	.	.
CN(C)c1ccc(NC(=O)CCN2C(=O)c3cccc([N+](=O)[O-])c3C2=O)cc1	-6	6	.	0	.	.
FC(F)(F)c1ccccc1CN1CCCc2nc(-c3ccc(Br)cc3)ccc21	.	22*	.	.	14	4
Cc1ccc(S(=O)(=O)N(C)C[C@@H]2OCc3ccccc3-c3c(n(C)c4ccccc34)C(=O)N([C@H](C)CO)C[C@@H]2C)cc1	-13	-27	45	.	.	.
CCOC(=O)c1cnc(-n2[nH]c(C)c(Cc3ccccc3)c2=O)[nH]c1=O	6	23*	-8	0	20*	-5
Cc1ccc(S(=O)(=O)N2CC[C@@]3(Cc4ccccc4)Cc4ccccc4C[C@@H]23)cc1	.	-6	.	.	.	.
Cc1ccc(NC(=O)CSC(C)C(=O)OCc2cc(=O)oc3cc(O)ccc23)cc1 (configuration not stated)	-2	-7	20	.	.	.
O=C(Nc1ccc2nc3n(c(=O)c2c1)CCCCC3)c1c(F)ccc([N+](=O)[O-])c1F	-20	-4	.	1	.	.
CC(C)(C)NC(=S)NCCc1ccccc1	2	20*	.	0	24*	-5

Bioassay records: PubChem BioAssay, several laboratories
